{"source": "ChEMBL document CHEMBL1122125", "about": "“Synthesis and in vivo antitumor activity of potential 5-fluorouracil prodrugs” (1982)", "type_in_all_cases": "functional", "key": {"Mus musculus [1]": {"system": "Mus musculus", "test": "Antitumor activity was determined for survival range of mice against P-388 leukemia in mice at a dose of 640 mg/kg", "how_it_was_run": "(§1)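 Male B6D2F1J mice implanted ip with 10⁶ P-388 cells on day 0; test agents given ip on days 1–4 (qd × 4) in sterile saline, or in 10% Tween 80 for the lipophilic thioether. Groups of 5 treated mice, with 10–17 untreated controls per experiment. Mice weighed on days 1 and 7 to give the 7-day weight change in g and %. Survival recorded in days as median and range.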"}, "Mus musculus [2]": {"system": "Mus musculus", "test": "Antitumor activity was determined for average 7-day weight change against P-388 leukemia in mice at a dose of 640 mg/kg", "how_it_was_run": "(§2)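 Male B6D2F1J mice given 10⁶ P-388 cells ip on day 0, then treated ip once daily on days 1-4 (qd × 4), 5 mice per dose group. Compounds dosed in sterile saline, except one lipophilic thioether given in 10% Tween 80. Mice weighed on days 1 and 7; mean weight per mouse on day 1 and 7-day weight change reported in g and as percent.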"}, "Mus musculus [3]": {"system": "Mus musculus", "test": "Antitumor activity was determined for average weight on day 1 against P-388 leukemia in mice at a dose of 640 mg/kg", "how_it_was_run": "(§3)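 Male B6D2F1J mice, groups of 5, inoculated ip with 10⁶ P-388 cells on day 0. Drug given ip on days 1-4 (qd × 4) in sterile saline, or in 10% Tween 80 for the poorly water-soluble thioether. Average weight per mouse recorded on day 1, with reweighing on day 7 for percent weight change. Untreated control groups had 10-17 animals per experiment.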"}, "Mus musculus [4]": {"system": "Mus musculus", "test": "Percent increase in life span against P-388 leukemia in mice was determined at a dose of 160 mg/kg", "settings": "P388", "how_it_was_run": "(§4)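 Male B6D2F1J mice, 5 per dose group, received 10⁶ P-388 cells ip on day 0. Dosing was ip qd × 4 on days 1-4 in sterile saline, or 10% Tween 80 for the butyl thioether. Median survival times of treated (T) and untreated control (C, 10-17 mice) groups were compared: %ILS = [(T/C) − 1]100. Weights taken on days 1 and 7.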"}, "Mus musculus [5]": {"system": "Mus musculus", "test": "Antitumor activity was determined for average weight on day 1 against P-388 leukemia in mice at a dose of 320 mg/kg", "how_it_was_run": "as §3"}, "Mus musculus [6]": {"system": "Mus musculus", "test": "Antitumor activity was determined for average 7-day weight change against P-388 leukemia in mice at a dose of 80 mg/kg", "how_it_was_run": "as §2"}, "Mus musculus [7]": {"system": "Mus musculus", "test": "Antitumor activity was determined for 7-day average percent weight change against P-388 leukemia in mice at a dose of 320 mg/kg", "how_it_was_run": "as §2"}, "Mus musculus [8]": {"system": "Mus musculus", "test": "Antitumor activity was determined for 7-day average percent weight change against P-388 leukemia in mice at a dose of 640 mg/kg", "how_it_was_run": "as §2"}, "Mus musculus [9]": {"system": "Mus musculus", "test": "Antitumor activity was determined for average weight on day 1 against P-388 leukemia in mice at a dose of 160 mg/kg", "how_it_was_run": "as §2"}, "Mus musculus [10]": {"system": "Mus musculus", "test": "Antitumor activity was determined for 7-day average percent weight change against P-388 leukemia in mice at a dose of 160 mg/kg", "how_it_was_run": "as §2"}, "Mus musculus [11]": {"system": "Mus musculus", "test": "Percent increase in life span against P-388 leukemia in mice was determined at a dose of 640 mg/kg", "settings": "P388", "how_it_was_run": "as §4"}, "Mus musculus [12]": {"system": "Mus musculus", "test": "Antitumor activity was determined for median survival of mice against P-388 leukemia in mice at a dose of 160 mg/kg", "how_it_was_run": "as §1"}, "Mus musculus [13]": {"system": "Mus musculus", "test": "Antitumor activity was determined for survival range of mice against P-388 leukemia in mice at a dose of 160 mg/kg", "how_it_was_run": "as §1"}, "Mus musculus [14]": {"system": "Mus musculus", "test": "Antitumor activity was determined for survival range of mice against P-388 leukemia in mice at a dose of 320 mg/kg", "how_it_was_run": "as §1"}, "Mus musculus [15]": {"system": "Mus musculus", "test": "Antitumor activity was determined for median survival of mice against P-388 leukemia in mice at a dose of 80 mg/kg", "how_it_was_run": "as §1"}, "Mus musculus [16]": {"system": "Mus musculus", "test": "Percent increase in life span against P-388 leukemia in mice was determined at a dose of 320 mg/kg", "settings": "P388", "how_it_was_run": "as §4"}, "Mus musculus [17]": {"system": "Mus musculus", "test": "Antitumor activity was determined for average 7-day weight change against P-388 leukemia in mice at a dose of 320 mg/kg", "how_it_was_run": "as §2"}, "Mus musculus [18]": {"system": "Mus musculus", "test": "Antitumor activity was determined for median survival of mice against P-388 leukemia in mice at a dose of 320 mg/kg", "how_it_was_run": "as §1"}, "Mus musculus [19]": {"system": "Mus musculus", "test": "Antitumor activity was determined for survival range of mice against P-388 leukemia in mice at a dose of 80 mg/kg", "how_it_was_run": "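Male B6D2F1J mice, 5 per dose group, implanted ip with 10⁶ P-388 leukemia cells on day 0. Drug given ip daily on days 1-4 (qd × 4) in sterile saline, or in 10% Tween 80 for the butyl thioether. Survival range recorded in days. Untreated control groups had 10-17 animals per experiment. Mice weighed on days 1 and 7.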"}, "Mus musculus [20]": {"system": "Mus musculus", "test": "Percent increase in life span against P-388 leukemia in mice was determined at a dose of 80 mg/kg", "settings": "P388", "how_it_was_run": "as §4"}, "Mus musculus [21]": {"system": "Mus musculus", "test": "Antitumor activity was determined for average weight on day 1 against P-388 leukemia in mice at a dose of 80 mg/kg", "how_it_was_run": "as §3"}, "Mus musculus [22]": {"system": "Mus musculus", "test": "Antitumor activity was determined for average 7-day weight change against P-388 leukemia in mice at a dose of 160 mg/kg", "how_it_was_run": "as §2"}, "Mus musculus [23]": {"system": "Mus musculus", "test": "Antitumor activity was determined for median survival of mice against P-388 leukemia in mice at a dose of 640 mg/kg", "how_it_was_run": "as §1"}, "L1210": {"system": "L1210", "test": "Evaluated for cytotoxicity against L1210 mouse leukemia cells", "settings": "read-out: ID50 (the source's name)", "how_it_was_run": "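L1210 murine leukemia cells in Eagle's minimal essential medium with 15% fetal calf serum, streptomycin (100 μg/mL), penicillin (100 units/mL) and 0.05 mM 2-mercaptoethanol. Cells counted by Coulter counter after 48 h exposure. ID50 is the 50% growth-inhibitory dose. Triplicate assays, standard deviation ±10%.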"}, "Mus musculus [24]": {"system": "Mus musculus", "test": "Antitumor activity was determined for 7-day average percent weight change against P-388 leukemia in mice at a dose of 80 mg/kg", "how_it_was_run": "as §2"}}, "data": [{"compound": "C[C@H]1O[C@@H](n2cc(F)c(=O)[nH]c2=O)[C@H](O)[C@@H]1O", "note": "[DOXIFLURIDINE]", "values": [{"measurement": "Survival range", "setting": "Mus musculus [1]", "result": 9}, {"measurement": "Average weight", "setting": "Mus musculus [2]", "result": -5.6, "unit": "g mouse-1"}, {"measurement": "Average weight", "setting": "Mus musculus [3]", "result": 27, "unit": "g mouse-1"}, {"measurement": "ILS at 160 mg/kg", "setting": "Mus musculus [4]", "result": 36, "unit": "%"}, {"measurement": "Average weight", "setting": "Mus musculus [5]", "result": 26.2, "unit": "g mouse-1"}, {"measurement": "Average weight", "setting": "Mus musculus [6]", "result": 2.2, "unit": "g mouse-1"}, {"measurement": "Weight change", "setting": "Mus musculus [7]", "result": -5, "unit": "%"}, {"measurement": "Weight change", "setting": "Mus musculus [8]", "result": -21, "unit": "%"}, {"measurement": "Average weight", "setting": "Mus musculus [9]", "result": 26.8, "unit": "g mouse-1"}, {"measurement": "Weight change", "setting": "Mus musculus [10]", "result": 2, "unit": "%"}, {"measurement": "ILS at 640 mg/kg", "setting": "Mus musculus [11]", "result": 54, "unit": "%"}, {"measurement": "Survival median", "setting": "Mus musculus [12]", "result": 15}, {"measurement": "Survival range", "setting": "Mus musculus [13]", "result": 14}, {"measurement": "Survival range", "setting": "Mus musculus [14]", "result": 15}, {"measurement": "Survival median", "setting": "Mus musculus [15]", "result": 13}, {"measurement": "ILS at 320 mg/kg", "setting": "Mus musculus [16]", "result": 54, "unit": "%"}, {"measurement": "Average weight", "setting": "Mus musculus [17]", "result": -1.4, "unit": "g mouse-1"}, {"measurement": "Survival median", "setting": "Mus musculus [18]", "result": 17}, {"measurement": "Survival range", "setting": "Mus musculus [19]", "result": 11}, {"measurement": "ILS at 80 mg/kg", "setting": "Mus musculus [20]", "result": 18, "unit": "%"}, {"measurement": "Average weight", "setting": "Mus musculus [21]", "result": 28.6, "unit": "g mouse-1"}, {"measurement": "Average weight", "setting": "Mus musculus [22]", "result": 0.4, "unit": "g mouse-1"}, {"measurement": "Survival median", "setting": "Mus musculus [23]", "result": 17}, {"measurement": "IC50", "setting": "L1210", "result": 140, "unit": "µM"}, {"measurement": "Weight change", "setting": "Mus musculus [24]", "result": 7, "unit": "%"}]}]}
